Assay results from ChEMBL document CHEMBL1140751, “Novel sst5-selective somatostatin dicarba-analogues: synthesis and conformation-affinity relationships” (J Med Chem, 2008).
Numbered stars: 1 amine (or outer) side, 2 acyl side, 3 side chain; on linkers, the order of the positions; unused ones are H or OH. Bridge positions count the residues as written; N and C are the ends. Square brackets hold non-standard residues; d marks the D form. Peptide text beside a SMILES is read from it. Phe(Nα-(CH2)3CO) = O=C([C@H](Cc1ccccc1)N(CCCC(=O)[*:3])[*:1])[*:2]; N(2-aminoethyl)Phe = O=C([C@H](Cc1ccccc1)N(CCN[*:3])[*:1])[*:2]

What was measured:
[1] = target: T1, Somatostatin receptor type 5 (Homo sapiens, UniProt P35346); assay: Binding affinity to sst5 receptor
[2] = target: T1, Somatostatin receptor type 5; assay: Displacement of [125I](Leu8,D-Trp22,Tyr25)-SRIF28 from human sst5 receptor
How it was run: (§1)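 Membranes came from CHO-K1 and CCL39 cells stably expressing the human sst1–sst5 receptors. Receptor autoradiography was performed on 20 µm pellet sections mounted on slides. IC50 was derived from signal quantified by computer-assisted image processing.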

[3] = target: Somatostatin receptor type 3 (Homo sapiens, UniProt P32745); assay: Displacement of [125I](Leu8,D-Trp22,Tyr25)-SRIF28 from human sst3 receptor; how it was run: as §1
[4] = target: Somatostatin receptor type 2 (Homo sapiens, UniProt P30874); assay: Displacement of [125I](Leu8,D-Trp22,Tyr25)-SRIF28 from human sst2 receptor; how it was run: as §1
[5] = target: Somatostatin receptor type 1 (Homo sapiens, UniProt P30872); assay: Displacement of [125I](Leu8,D-Trp22,Tyr25)-SRIF28 from human sst1 receptor; how it was run: as §1
[6] = target: Somatostatin receptor type 4 (Homo sapiens, UniProt P31391); assay: Displacement of [125I](Leu8,D-Trp22,Tyr25)-SRIF28 from human sst4 receptor; how it was run: as §1
Sequence of Somatostatin receptor type 4 (P31391 whole entry): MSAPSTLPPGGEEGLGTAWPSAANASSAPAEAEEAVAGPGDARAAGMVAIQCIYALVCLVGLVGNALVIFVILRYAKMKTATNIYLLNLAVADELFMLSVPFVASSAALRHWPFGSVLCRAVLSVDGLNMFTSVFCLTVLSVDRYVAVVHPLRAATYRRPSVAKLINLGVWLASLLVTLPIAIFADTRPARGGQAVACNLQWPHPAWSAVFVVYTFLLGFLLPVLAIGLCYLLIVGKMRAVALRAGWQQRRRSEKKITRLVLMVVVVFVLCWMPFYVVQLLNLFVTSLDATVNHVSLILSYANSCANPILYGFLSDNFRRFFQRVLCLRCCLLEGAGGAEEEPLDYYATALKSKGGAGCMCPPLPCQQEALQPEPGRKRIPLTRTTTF

Sequence of Somatostatin receptor type 2 (P30874 whole entry): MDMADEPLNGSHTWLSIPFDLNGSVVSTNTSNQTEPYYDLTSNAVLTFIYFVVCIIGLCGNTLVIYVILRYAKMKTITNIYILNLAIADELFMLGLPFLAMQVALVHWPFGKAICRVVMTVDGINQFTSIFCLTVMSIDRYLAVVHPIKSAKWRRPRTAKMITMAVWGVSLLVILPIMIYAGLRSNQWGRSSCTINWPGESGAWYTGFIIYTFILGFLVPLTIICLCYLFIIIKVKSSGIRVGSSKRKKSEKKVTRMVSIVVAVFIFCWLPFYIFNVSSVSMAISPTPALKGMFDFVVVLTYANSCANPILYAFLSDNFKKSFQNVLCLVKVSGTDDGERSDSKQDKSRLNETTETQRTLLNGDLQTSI
Sequence of Somatostatin receptor type 3 (P32745 whole entry): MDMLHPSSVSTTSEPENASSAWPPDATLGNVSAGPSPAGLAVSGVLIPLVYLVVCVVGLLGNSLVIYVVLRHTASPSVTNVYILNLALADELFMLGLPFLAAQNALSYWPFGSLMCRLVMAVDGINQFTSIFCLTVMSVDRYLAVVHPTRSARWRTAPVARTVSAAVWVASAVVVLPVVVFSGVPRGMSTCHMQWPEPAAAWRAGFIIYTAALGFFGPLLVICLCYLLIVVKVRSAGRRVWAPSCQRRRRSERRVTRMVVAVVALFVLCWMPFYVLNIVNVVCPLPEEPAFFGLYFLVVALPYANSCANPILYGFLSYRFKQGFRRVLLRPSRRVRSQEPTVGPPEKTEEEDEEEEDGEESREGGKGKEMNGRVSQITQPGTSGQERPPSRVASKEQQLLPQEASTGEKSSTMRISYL
Sequence of Somatostatin receptor type 1 (P30872 whole entry): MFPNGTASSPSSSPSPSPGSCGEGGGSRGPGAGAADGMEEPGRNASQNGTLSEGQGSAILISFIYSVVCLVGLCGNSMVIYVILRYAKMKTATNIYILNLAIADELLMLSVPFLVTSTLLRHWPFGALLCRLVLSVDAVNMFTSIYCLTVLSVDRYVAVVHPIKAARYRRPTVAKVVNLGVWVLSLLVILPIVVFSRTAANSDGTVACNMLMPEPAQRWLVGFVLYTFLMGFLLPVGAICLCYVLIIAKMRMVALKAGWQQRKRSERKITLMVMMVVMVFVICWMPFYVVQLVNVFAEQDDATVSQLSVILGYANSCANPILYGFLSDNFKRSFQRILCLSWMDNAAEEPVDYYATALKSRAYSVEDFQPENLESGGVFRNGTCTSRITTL
T1 sequence (P35346 whole entry): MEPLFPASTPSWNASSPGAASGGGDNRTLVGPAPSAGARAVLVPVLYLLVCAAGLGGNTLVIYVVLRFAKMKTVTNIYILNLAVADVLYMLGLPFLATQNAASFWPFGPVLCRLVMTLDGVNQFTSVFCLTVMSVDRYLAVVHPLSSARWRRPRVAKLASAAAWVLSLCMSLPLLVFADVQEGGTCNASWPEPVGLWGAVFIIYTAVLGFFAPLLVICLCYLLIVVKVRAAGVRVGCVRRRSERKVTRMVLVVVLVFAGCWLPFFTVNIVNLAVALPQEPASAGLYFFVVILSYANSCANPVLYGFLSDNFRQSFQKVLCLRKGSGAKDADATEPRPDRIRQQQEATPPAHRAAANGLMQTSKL

SMILES | IC50 [1] | IC50 [2] | IC50 [3] | IC50 [4] | IC50 [5] | IC50 [6]
CC(C)[C@@H]1NC(=O)[C@H](CCCCN)NC(=O)[C@@H](Cc2c[nH]c3ccccc23)NC(=O)[C@H](Cc2ccc(O)cc2)NC(=O)[C@H](Cc2ccccc2)NCCNC(=O)CCCN([C@@H](Cc2ccccc2)C(=O)N[C@H](C(N)=O)[C@@H](C)O)C1=O (H-[N(2-aminoethyl)Phe]Y[dW]KV[Phe(Nα-(CH2)3CO)]T-NH2; lactam 1-6) | 67 nM |  |  |  |  | 
C[C@@H](O)[C@@H](CO)NC(=O)[C@@H]1C/C=C\C[C@H](NC(=O)[C@H](N)Cc2ccccc2)C(=O)N[C@@H](Cc2ccccc2)C(=O)N[C@H](Cc2c[nH]c3ccccc23)C(=O)N[C@@H](CCCCN)C(=O)N[C@@H](Cc2ccccc2)C(=O)N1 |  | 206 nM | > 1000 nM | > 1000 nM | 961 nM | 141 nM
C[C@H](N)COC(=O)[C@H](CCCCN)NC(=O)Cc1c(-c2ccc3ccccc3c2)[nH]c2c1ccc1ccccc12 | 0.4 nM |  |  |  |  | 
C[C@@H](O)[C@@H]1NC(=O)[C@H](CCCCN)NC(=O)[C@@H](Cc2c[nH]c3ccccc23)NC(=O)[C@H](Cc2ccccc2)NC(=O)[C@@H](NC(=O)[C@H](N)Cc2ccccc2)CCCC[C@@H](C(=O)N[C@H](CO)[C@@H](C)O)NC1=O |  | 203 nM | > 1000 nM | 49 nM | > 1000 nM | 214 nM
C[C@@H](O)[C@@H]1NC(=O)[C@H](CCCCN)NC(=O)[C@@H](Cc2c[nH]c3ccccc23)NC(=O)[C@H](Cc2ccccc2)NC(=O)[C@@H](NC(=O)[C@H](N)Cc2ccccc2)C/C=C\C[C@@H](C(=O)N[C@H](CO)[C@@H](C)O)NC1=O |  | 28 nM | > 1000 nM | 44 nM | > 1000 nM | 412 nM
